Results published in ChEMBL document CHEMBL4152289, “Novel 8-nitroquinolin-2(1H)-ones as NTR-bioactivated antikinetoplastid molecules: Synthesis, electrochemical and SAR study” (Eur J Med Chem, 2018).
pIC50: −log10 of the molar value.

Columns and labels:
[1] = test system: Leishmania infantum; test: microbe, parasite or virus in culture; assay type: functional, organism-based; settings: MHOM/MA/67/ITMAP-263, 48 h
[2] = test system: Trypanosoma brucei brucei; test: Antitrypanosomal activity against trypomastigote stage of Trypanosoma brucei brucei AnTat 1.9 assessed as decrease in parasite viability after 69 hrs by Alamar Blue assay; assay type: functional, organism-based; settings: AnTat 1.9, 69 h
[3] = test system: HepG2; test: Cytotoxicity against human HepG2 cells assessed as decrease in cell viability after 72 hrs by MTT assay; settings: hepg2, 72 h
[4] = Electrochemical behavior of the compound assessed as redox potential corrected toward normal hydrogen electrode at 10^-3 mol/L by cyclic voltammetry; settings: 1000 µM
[5] = test system: THP-1; test: Cytotoxicity against human THP1 cells assessed as decrease in cell viability after 72 hrs by MTT assay; assay type: cell-based; settings: thp-1, 72 h
Method in brief: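 PMA-differentiated THP-1 (50 ng/mL final), 10⁶ cells/mL in complete RPMI, 48 h. Compounds in DMSO (<0.5% v/v) for 72 h at 37 °C. MTT 0.5 mg/mL for 2 h, formazan dissolved in DMSO, A570 with 630 nm reference. Viability expressed as percent of untreated control; doxorubicin as positive control; 50% cytotoxic concentration from dose–response curve.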

[6] = test system: Leishmania donovani; test: Antileishmanial activity against amastigote stage of Leishmania donovani MHOM/IN/00/DEVI infected in human THP1 cells assessed as inhibition of parasite infection after 120 hrs by Giemsa staining-based microscopic method; assay type: functional, organism-based; settings: THP-1, 120 h
Method in brief: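 THP-1 cells differentiated with PMA (50 ng/mL final), 48 h at 37 °C, 6% CO2, then infected 10:1 with promastigotes acid-primed 24 h at 27 °C in Schneider 20% FCS pH 5.4. After 24 h, compounds in DMSO (<0.5% v/v) added in duplicate for 120 h. Methanol fixation and Giemsa staining; ≥200 cells counted. IC50 is the concentration halving infected macrophages, nonlinear regression, mean of three independent experiments.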

[7] = test system: Leishmania donovani; test: Antileishmanial activity against wild type promastigote stage of Leishmania donovani LdBOB assessed as inhibition of parasite growth after 72 hrs by resazurin assay; assay type: functional, organism-based
Method in brief: (§1)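 LdBOB promastigotes (from MHOM/SD/62/1S-CL2D) grown at 26 °C in modified M199. NTR1- and NTR2-overexpressing lines kept in nourseothricin 100 µg/mL. Triplicate 10 mL cultures seeded at 5 × 10⁴ parasites/mL and exposed to drug for 72 h. 50 µM resazurin added, fluorescence (ex 528/em 590 nm) read after 4 h. Background-corrected data fitted to two-parameter EC50 equation. Experiments were run at least twice; values are mean plus standard deviation.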

[8] = test system: Leishmania donovani; test: Antileishmanial activity against promastigote stage of Leishmania donovani LdBOB over-expressing NTR1 assessed as inhibition of parasite growth after 72 hrs by resazurin assay; assay type: functional, organism-based
Method in brief: as §1

[9] = test system: Leishmania donovani; test: Antileishmanial activity against promastigote stage of Leishmania donovani LdBOB over-expressing NTR2 assessed as inhibition of parasite growth after 72 hrs by resazurin assay; assay type: functional, organism-based
Method in brief: as §1

[10] = test system: Trypanosoma brucei brucei; test: Antitrypanosomal activity against trypomastigote stage of Trypanosoma brucei brucei S427 over-expressing NTR1 assessed as parasite growth inhibition after 72 hrs by haemocytometer; assay type: functional, organism-based; settings: S427, 72 h
[11] = test system: Trypanosoma brucei brucei; test: Antitrypanosomal activity against wild type trypomastigote stage of Trypanosoma brucei brucei S427 assessed as parasite growth inhibition after 72 hrs by haemocytometer; assay type: functional, organism-based; settings: S427, 72 h
[12] = test system: Leishmania donovani; test: Selectivity ratio of IC50 for wild type promastigote stage of Leishmania donovani LdBOB to IC50 for promastigote stage of Leishmania donovani LdBOB over-expressing NTR1; assay type: functional
[13] = Half life in CD1 mouse liver microsomes by LC-MS method; assay type: ADME, microsome
Method in brief: (§2)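 Duplicate incubations with female CD-1 mouse microsomes at 37 °C in 50 mM phosphate pH 7.4 with MgCl2 5 mM, NADP 1 mM, G6PDH 0.4 U/mL and glucose-6-phosphate 5 mM. Samples at 0, 5, 10, 20, 30 and 40 min quenched with 4 vol acetonitrile containing internal standard, then LC-MS/MS.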

[14] = target: T1, serum albumin (Homo sapiens, UniProt P02768); test: Binding affinity to human serum albumin after 4 hrs by LC-MS method; assay type: ADME; settings: read-out: PB (converted)
T1 sequence (P02768 whole entry): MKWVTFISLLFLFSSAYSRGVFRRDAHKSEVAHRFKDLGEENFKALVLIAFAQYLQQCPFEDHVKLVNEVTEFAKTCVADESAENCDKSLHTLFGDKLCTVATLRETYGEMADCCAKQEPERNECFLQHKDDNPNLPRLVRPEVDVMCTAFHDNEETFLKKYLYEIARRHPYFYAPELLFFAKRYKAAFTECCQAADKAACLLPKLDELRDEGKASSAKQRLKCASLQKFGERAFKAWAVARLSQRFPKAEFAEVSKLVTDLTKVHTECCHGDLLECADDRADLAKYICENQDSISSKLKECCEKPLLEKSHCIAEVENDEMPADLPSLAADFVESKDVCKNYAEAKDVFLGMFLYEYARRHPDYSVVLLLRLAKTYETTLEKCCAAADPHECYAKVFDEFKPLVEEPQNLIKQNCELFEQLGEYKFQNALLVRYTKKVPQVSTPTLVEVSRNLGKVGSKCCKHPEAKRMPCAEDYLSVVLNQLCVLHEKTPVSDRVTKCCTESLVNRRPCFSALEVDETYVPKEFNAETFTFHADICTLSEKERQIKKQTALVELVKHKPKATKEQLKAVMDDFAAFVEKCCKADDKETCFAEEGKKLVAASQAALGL

[15] = test system: Salmonella typhimurium; test: Mutagenicity in Salmonella typhimurium TA97a at […] preincubated for 1 hr with S9 mix followed by addition of molten top agar and measured 48 hrs post dark incubation by Ames test; assay type: toxicity, organism-based; settings: salmonella enterica subsp. enterica serovar typhimurium
[16] = test system: Salmonella typhimurium; test: Mutagenicity in Salmonella typhimurium TA98 at […] preincubated for 1 hr with S9 mix followed by addition of molten top agar and measured 48 hrs post dark incubation by Ames test; assay type: toxicity, organism-based; settings: salmonella enterica subsp. enterica serovar typhimurium
[17] = test system: Salmonella typhimurium; test: Mutagenicity in Salmonella typhimurium TA100 at […] preincubated for 1 hr with S9 mix followed by addition of molten top agar and measured 48 hrs post dark incubation by Ames test; assay type: toxicity, organism-based; settings: salmonella enterica subsp. enterica serovar typhimurium
[18] = test system: Salmonella typhimurium; test: Mutagenicity in Salmonella typhimurium TA102 at […] preincubated for 1 hr with S9 mix followed by addition of molten top agar and measured 48 hrs post dark incubation by Ames test; assay type: toxicity, organism-based; settings: salmonella enterica subsp. enterica serovar typhimurium
[19] = test system: HepG2; test: Genotoxicity in human HepG2 cells at 1 to 40 uM after 2 to 72 hrs by comet assay; assay type: toxicity, cell-based; settings: hepg2, 40 µM
Method in brief: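 Alkaline comet assay in HepG2 cells exposed 2 or 72 h to 1, 10, 20 or 40 µM. Cells embedded in 0.7% low-melting agarose, lysed 18 h at 4 °C at pH 10, electrophoresed 24 min at 0.8 V/cm at pH >13, then SYBR Gold stained. % tail DNA is the median of 200 cells (50 per deposit, 4 deposits). 1 mM methylmethanesulfonate as positive control.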

[20] = Metabolic stability in CD1 mouse liver microsomes at 5 mins by LC-MS method; assay type: ADME, microsome
Method in brief: as §2

[21] = Metabolic stability in CD1 mouse liver microsomes at 10 mins by LC-MS method; assay type: ADME, microsome
Method in brief: as §2

[22] = Metabolic stability in CD1 mouse liver microsomes at 20 mins by LC-MS method; assay type: ADME, microsome
Method in brief: as §2

[23] = Metabolic stability in CD1 mouse liver microsomes at 30 mins by LC-MS method; assay type: ADME, microsome; settings: 0.5 h
Method in brief: as §2

[24] = Metabolic stability in CD1 mouse liver microsomes at 40 mins by LC-MS method; assay type: ADME, microsome
Method in brief: as §2

[25] = target: Albumin (Homo sapiens, UniProt P02768); test: (§3) Binding affinity to human serum albumin assessed as fraction unbound after 4 hrs by LC-MS method; assay type: ADME; settings: isolated protein, 4 h
Albumin, sequence (P02768 whole entry): as above

[26] = target: T1, serum albumin; test: as §3; assay type: ADME; settings: human serum albumin

## Nc1cccc2cc(Br)c(=O)[nH]c12
[1]
  pIC50: < 4.30
[2]
  pIC50: < 4.30
[3]
  CC50: > 100 µM

## O=c1[nH]c2c([N+](=O)[O-])cccc2cc1Br
[4]
  Activity: -0.45 V
[1]
  pIC50: 5.15
[2]
  pIC50: 5.72
[3]
  CC50: 92 µM
[5]
  CC50: 72 µM
[6]
  pIC50: 4.74
[7]
  pIC50: 5.23
[8]
  pIC50: 6.33
[9]
  pIC50: 5.34
[10]
  pIC50: 5.41
[11]
  pIC50: 4.75
[12]
  Ratio IC50: 10
[13]
  t1/2: > 40 min
[14]
  fraction unbound at 4 h: 0.078
[15]; 250 µM
  Activity: Toxic
[15]; 2500 µM
  Activity: Toxic
[16]; 250 µM
  Activity: Toxic
[16]; 2500 µM
  Activity: Toxic
[17]; 250 µM
  Activity: Toxic
[17]; 2500 µM
  Activity: Toxic
[18]; 250 µM
  Activity: Non-Toxic
[18]; 2500 µM
  Activity: Toxic
[19]
  Activity: Non-Toxic
[20]
  Stability: 861 pmol/mL
[21]
  Stability: 869 pmol/mL
[22]
  Stability: 802 pmol/mL
[23]
  Stability: 780 pmol/mL
[24]
  Stability: 772 pmol/mL
[25]
  logFu: -1.11
[26]
  fraction unbound at 4 h: 0.078

## O=c1cc(CO)c2cccc([N+](=O)[O-])c2[nH]1
[1]
  pIC50: 4.63
[2]
  pIC50: 4.42
[3]
  CC50: > 100 µM

## Cc1cc([N+](=O)[O-])c2[nH]c(=O)ccc2c1
[4]
  Activity: -0.56 V
[1]
  pIC50: 4.64
[2]
  pIC50: 5.68
[3]
  CC50: > 100 µM

## O=c1[nH]c2c([N+](=O)[O-])cccc2cc1Cl
[4]
  Activity: -0.47 V
[1]
  pIC50: 4.80
[2]
  pIC50: 5.92
[3]
  CC50: 85 µM

## NCCOCCOCCNCc1cc(=O)[nH]c2c([N+](=O)[O-])cccc12
[1]
  pIC50: < 4.00
[2]
  pIC50: 5.12
[3]
  CC50: > 100 µM

## CC(=O)Nc1ccc2cccnc2c1[N+](=O)[O-]
[4]
  Activity: -0.86 V
[1]
  pIC50: < 4.00
[2]
  pIC50: 4.97
[3]
  CC50: > 100 µM

## COc1cc([N+](=O)[O-])c2[nH]c(=O)ccc2c1
[4]
  Activity: -0.58 V
[1]
  pIC50: < 4.00
[2]
  pIC50: < 4.30
[3]
  CC50: > 100 µM

## Cc1ccc([N+](=O)[O-])c2[nH]c(=O)ccc12
[4]
  Activity: -0.58 V
[1]
  pIC50: 4.60
[2]
  pIC50: 4.54
[3]
  CC50: > 100 µM

## C[C@@H]1[C@H](O)[C@@H](C)/C=C/C=C/C=C/C=C/C=C/C=C/C=C/[C@H](O[C@@H]2O[C@H](C)[C@@H](O)[C@H](N)[C@@H]2O)C[C@@H]2O[C@](O)(C[C@@H](O)C[C@@H](O)[C@H](O)CC[C@@H](O)C[C@@H](O)CC(=O)O[C@H]1C)C[C@H](O)[C@H]2C(=O)O [AMPHOTERICIN B]
[1]
  pIC50: 7.22
[5]
  CC50: 3.6 µM
[6]
  pIC50: 6.40

## NC(=O)N1c2ccccc2C=Cc2ccccc21 [CARBAMAZEPINE]
[14]
  fraction unbound at 4 h: 0.276
[25]
  logFu: -0.56
[26]
  fraction unbound at 4 h: 0.276

## NCCC[C@](N)(C(=O)O)C(F)F [EFLORNITHINE, (S)-]
[2]
  pIC50: 4.80
[3]
  CC50: > 100 µM

## CSc1ccc(OCc2ncc([N+](=O)[O-])n2C)cc1 [FEXINIDAZOLE]
[1]
  pIC50: 5.47
[2]
  pIC50: 6.40
[3]
  CC50: > 200 µM
[5]
  CC50: > 62.5 µM
[6]
  pIC50: < 4.30

## CCCCCCCCCCCCCCCCOP(=O)([O-])OCC[N+](C)(C)C [MILTEFOSINE]
[1]
  pIC50: 6.10
[5]
  CC50: > 40 µM
[6]
  pIC50: 5.27

## O=[N+]([O-])c1ccccc1 [NITROBENZENE]
[4]
  Activity: -0.85 V
[1]
  pIC50: < 4.00
[2]
  pIC50: < 4.30
[3]
  CC50: > 100 µM

## Cc1ccc(C(=O)Nc2ccc(S(=O)(=O)O)c3cc(S(=O)(=O)O)cc(S(=O)(=O)O)c23)cc1NC(=O)c1cccc(NC(=O)Nc2cccc(C(=O)Nc3cc(C(=O)Nc4ccc(S(=O)(=O)O)c5cc(S(=O)(=O)O)cc(S(=O)(=O)O)c45)ccc3C)c2)c1 [SURAMIN]
[3]
  CC50: > 100 µM
